Molecules are shown by their SMILES. Where only a bound is given, the exact number is not on record here.

Assay [1] has as its target Protein arginine N-methyltransferase 5 (Homo sapiens, UniProt O14744). The experiment in a line: Displacement of [3H]-SAM from recombinant His6-tagged PRMT5 (unknown origin) expressed in Escherichia coli BL21(DE3) incubated for 5 mins prior to H4(1 to 20)-BTN peptide addition measured after 8 mins by scintillation proximity assay. Put shortly:
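Recombinant His6-PRMT5 was purified on Ni-NTA after IPTG induction in E. coli BL21(DE3). [3H]SAM and H4(1–20)BTN were set near their predetermined Km. Serially diluted compound was preincubated 5 min before peptide addition, reacted 8 min, isopropanol-quenched, and read with streptavidin SPA beads. IC50 and nH came from a Hill fit.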
Background: In a radioligand displacement assay an active substance lowers the binding of a labelled ligand.

Assay [2] is filed under the species Homo sapiens. The experiment in a line: Selectivity ratio of IC50 for recombinant […] (unknown origin) to IC50 for recombinant His6-tagged PRMT1 (unknown origin).
Assay [3] has as its target Protein arginine N-methyltransferase 8 (Homo sapiens, UniProt Q9NR22). The experiment in a line: Displacement of [3H]-SAM from recombinant His6-tagged PRMT8 (unknown origin) expressed in Escherichia coli BL21(DE3) incubated for 5 mins prior to H4(1 to 20)-BTN peptide addition measured after 8 mins by scintillation proximity assay. In outline:
(§1)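 Serial compound dilutions were tested in the same SPA format (His-tagged enzyme purified from E. coli BL21(DE3), 5 min preincubation, H4(1–20)-biotin substrate, 8 min reaction, ~25 °C, HEPES pH 8.0 buffer). [3H]SAM and peptide were set near their predetermined Km values for each enzyme. Remaining activity was fitted to a Hill-modified IC50 equation, giving IC50 and Hill coefficient.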

Assay [4] is filed under the species Homo sapiens. The assay is described as follows: Selectivity ratio of IC50 for recombinant His6-tagged PRMT5 (unknown origin) to IC50 for recombinant His6-tagged PRMT1 (unknown origin).
Assay [5] has as its target T1, Protein arginine N-methyltransferase 1 (Homo sapiens, UniProt Q99873). The experiment in a line: Displacement of [3H]-SAM from recombinant His6-tagged PRMT1 (unknown origin) expressed in Escherichia coli BL21(DE3) incubated for 5 mins prior to H4(1 to 20)-BTN peptide addition measured after 8 mins by scintillation proximity assay. In outline:
as §1
Target sequence in this assay (Q99873 whole entry): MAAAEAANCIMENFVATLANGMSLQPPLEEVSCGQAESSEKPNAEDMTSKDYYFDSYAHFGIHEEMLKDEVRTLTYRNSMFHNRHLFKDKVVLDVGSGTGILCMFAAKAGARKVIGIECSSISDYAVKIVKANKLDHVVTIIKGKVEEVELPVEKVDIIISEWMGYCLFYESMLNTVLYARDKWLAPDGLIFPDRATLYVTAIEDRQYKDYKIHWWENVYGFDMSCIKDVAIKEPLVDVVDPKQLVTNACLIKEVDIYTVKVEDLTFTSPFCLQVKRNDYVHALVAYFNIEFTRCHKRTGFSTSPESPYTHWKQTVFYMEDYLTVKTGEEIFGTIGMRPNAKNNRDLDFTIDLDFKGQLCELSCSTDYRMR

Assay [6] deals with T2, Histone-arginine methyltransferase CARM1 (Homo sapiens, UniProt Q86X55).
T2 sequence (Q86X55 whole entry): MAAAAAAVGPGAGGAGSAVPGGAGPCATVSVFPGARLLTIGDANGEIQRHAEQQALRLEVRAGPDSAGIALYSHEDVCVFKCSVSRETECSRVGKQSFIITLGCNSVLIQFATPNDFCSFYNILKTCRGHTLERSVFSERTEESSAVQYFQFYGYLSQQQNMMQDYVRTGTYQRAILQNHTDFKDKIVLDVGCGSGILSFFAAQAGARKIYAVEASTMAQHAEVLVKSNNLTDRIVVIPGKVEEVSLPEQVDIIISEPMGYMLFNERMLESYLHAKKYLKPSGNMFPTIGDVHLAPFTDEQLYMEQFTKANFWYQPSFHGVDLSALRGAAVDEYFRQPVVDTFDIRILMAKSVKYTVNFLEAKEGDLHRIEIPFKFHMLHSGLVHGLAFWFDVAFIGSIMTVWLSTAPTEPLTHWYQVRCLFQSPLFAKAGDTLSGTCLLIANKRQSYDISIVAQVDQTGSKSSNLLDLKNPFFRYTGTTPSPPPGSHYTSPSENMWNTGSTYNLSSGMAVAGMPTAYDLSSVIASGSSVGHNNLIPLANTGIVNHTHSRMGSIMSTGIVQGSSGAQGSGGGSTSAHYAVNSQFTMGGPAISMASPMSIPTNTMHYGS
The experiment in a line: Displacement of [3H]-SAM from recombinant GST-tagged CARM1 (unknown origin) expressed in Escherichia coli BL21(DE3) incubated for 5 mins prior to H3.3 protein addition measured after 8 mins by P81 filter paper binding assay.

Assay [7] addresses T1, Protein arginine N-methyltransferase 1. The assay is described as follows: Displacement of [3H]-SAM from recombinant His6-tagged PRMT1 (unknown origin) expressed in Escherichia coli BL21(DE3) at 10 uM incubated for 5 mins prior to H4(1 to 20)-BTN peptide addition measured after 8 mins by scintillation proximity assay. In outline: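 His6-PRMT1 (0.02 µM) was purified from E. coli BL21(DE3) on Ni-NTA. It was preincubated 5 min with compound (10, 30 or 90 µM) and [3H]SAM (0.5 µM) in 50 mM HEPES pH 8.0, 1 mM EDTA, 50 mM NaCl, 0.5 mM DTT at ~25 °C. Biotinylated H4(1–20) peptide (1 µM) was added and the reaction run 8 min. It was quenched with isopropanol and read with streptavidin SPA beads. % inhibition was taken against water (full activity) and no-peptide blanks.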
Target sequence in this assay (Q99873 whole entry, looked up): as the sequence (Q99873 whole entry) above

Assay [8] is filed under the species Homo sapiens. The experiment in a line: Selectivity ratio of IC50 for recombinant His6-tagged PRMT8 (unknown origin) to IC50 for recombinant His6-tagged PRMT1 (unknown origin).

Protein arginine N-methyltransferase 5, sequence (O14744 whole entry): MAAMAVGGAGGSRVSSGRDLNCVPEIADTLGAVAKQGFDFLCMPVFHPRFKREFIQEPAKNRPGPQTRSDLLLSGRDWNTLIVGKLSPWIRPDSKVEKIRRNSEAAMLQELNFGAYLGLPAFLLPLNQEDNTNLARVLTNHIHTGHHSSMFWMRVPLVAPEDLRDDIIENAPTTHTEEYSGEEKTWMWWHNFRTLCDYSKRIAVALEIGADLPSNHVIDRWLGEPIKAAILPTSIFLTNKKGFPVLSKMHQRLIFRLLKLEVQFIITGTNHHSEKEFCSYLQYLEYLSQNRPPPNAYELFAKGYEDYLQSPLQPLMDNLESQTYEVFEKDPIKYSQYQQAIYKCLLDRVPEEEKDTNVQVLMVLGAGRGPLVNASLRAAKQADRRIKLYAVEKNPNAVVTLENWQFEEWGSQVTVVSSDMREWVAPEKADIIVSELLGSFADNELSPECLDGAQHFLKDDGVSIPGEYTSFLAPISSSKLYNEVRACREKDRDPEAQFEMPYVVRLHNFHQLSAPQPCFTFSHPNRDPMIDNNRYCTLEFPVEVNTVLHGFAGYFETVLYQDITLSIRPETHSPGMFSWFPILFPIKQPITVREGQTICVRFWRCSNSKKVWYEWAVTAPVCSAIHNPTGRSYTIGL
Protein arginine N-methyltransferase 8, sequence (Q9NR22 whole entry): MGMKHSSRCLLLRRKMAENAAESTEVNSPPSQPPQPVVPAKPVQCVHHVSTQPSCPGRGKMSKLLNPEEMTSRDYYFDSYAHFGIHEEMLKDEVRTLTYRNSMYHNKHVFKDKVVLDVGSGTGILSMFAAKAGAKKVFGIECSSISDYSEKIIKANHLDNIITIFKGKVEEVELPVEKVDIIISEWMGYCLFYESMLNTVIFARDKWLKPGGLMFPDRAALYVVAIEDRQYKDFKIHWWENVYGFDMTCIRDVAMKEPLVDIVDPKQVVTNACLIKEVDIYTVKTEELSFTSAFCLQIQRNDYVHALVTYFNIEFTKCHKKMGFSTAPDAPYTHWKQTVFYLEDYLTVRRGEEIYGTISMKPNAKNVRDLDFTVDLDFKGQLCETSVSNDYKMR

Take `C(/C=C/c1sc2c3ccccc3ccc2[n+]1CCCc1ccccc1)=C1/Sc2c(ccc3ccccc23)N1CCCc1ccccc1`: the IC50 (usually the point on the concentration scale where inhibition reaches its midpoint) worked out at 7.04 µM in assay [1], 28.4 µM in assay [3], 3.05 µM in assay [5] and 5.8 µM in assay [6]. Further, the Ratio IC50 in the assay filed under Homo sapiens [2] was 2; in the assay listed under Homo sapiens [4], 2; in the assay filed under Homo sapiens [8] it was above 9. For the same molecule, the inhibition (usually the share of the control response that was lost under treatment) in assay [7] is 100%.

Take `CCCCN1/C(=C/C=C(Br)/C=C/C2=[N+](CCCC)c3ccc(Br)cc3C2(C)C)C(C)(C)c2cc(Br)ccc21`: the IC50 in assay [1] worked out at 35.4 µM; in assay [3], 84.9 µM; in assay [5] it was 3.38 µM; in assay [6], 21.5 µM. In addition, the inhibition in assay [7] was found to be 96%.

With `CCCCN1/C(=C/C=C/c2sc3ccc(Br)cc3[n+]2CCCC)Sc2ccc(Br)cc21`, the IC50 in assay [1] stood at 8.36 µM; in assay [5], 2.03 µM; in assay [6], 7.23 µM. Also, the Ratio IC50 in the assay filed under Homo sapiens [2] and in the assay filed under Homo sapiens [4] was 3 in each case. Besides, in assay [7], the inhibition came out at 91%.

Values taken from ChEMBL document CHEMBL3407369, “Exploration of cyanine compounds as selective inhibitors of protein arginine methyltransferases: synthesis and biological evaluation” (J Med Chem, 2015).
